According to ChEMBL document CHEMBL1128221 (J Med Chem, 1995):
Calls of active or inactive are those of the source. No cut-off for these calls is given here.

T1: Carboxypeptidase G2 (Pseudomonas aeruginosa (strain ATCC 15692 / PAO1 / 1C / PRS 101 / LMG12228)) (UniProt Q9I056)
T1 sequence (whole entry): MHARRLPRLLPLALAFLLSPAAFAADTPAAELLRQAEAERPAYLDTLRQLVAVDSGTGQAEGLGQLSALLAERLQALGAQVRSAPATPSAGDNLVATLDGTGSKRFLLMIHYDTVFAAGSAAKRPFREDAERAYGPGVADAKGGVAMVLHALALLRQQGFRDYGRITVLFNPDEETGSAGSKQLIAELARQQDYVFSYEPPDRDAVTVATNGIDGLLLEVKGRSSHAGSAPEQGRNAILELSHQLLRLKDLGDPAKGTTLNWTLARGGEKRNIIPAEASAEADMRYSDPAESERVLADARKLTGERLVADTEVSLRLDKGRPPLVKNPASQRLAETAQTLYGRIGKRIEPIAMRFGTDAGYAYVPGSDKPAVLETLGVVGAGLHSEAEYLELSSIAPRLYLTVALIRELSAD

B1: Carboxypeptidase G2 (Pseudomonas aeruginosa (strain ATCC 15692 / PAO1 / 1C / PRS 101 / LMG12228)), Q9I056 (protein)
chain: T1 sequence (whole entry)

Legend:
[1] = target: T1, Carboxypeptidase G2 (Pseudomonas aeruginosa (strain ATCC 15692 / PAO1 / 1C / PRS 101 / LMG12228)); assay: (§1) Ability to act as substrate for Carboxypeptidase G2
How it was run: (§2)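 CPG2 cleavage of the glutamate oxycarbonyl/carbamoyl bond was followed spectrophotometrically. Prodrug and drug were scanned at 200–350 nm, and the wavelength of maximal absorbance difference was chosen. Initial rates of conversion were measured over a range of prodrug and CPG2 concentrations. KM and Vmax came from Michaelis–Menten fits. kcat was Vmax divided by the CPG2 concentration in the reaction.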

LoVo = assay: Cytotoxicity against colorectal tumor cell line LoVo 1 hour after incubation.; assay type: functional, cell-based; conditions: Homo sapiens
How it was run: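 LoVo colorectal cells (2.5 × 10^3/well) were exposed to a range of prodrug or parent drug concentrations for 1 h, then washed. The cells were grown a further 3 days at 37 °C, fixed, and stained with sulforhodamine B to measure cellular protein. Treated wells were compared with untreated controls to give IC50. The ratio is prodrug IC50 over drug IC50.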

[2] = Half life was reported; assay type: ADME
How it was run: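 Hydrolysis of the chloroethyl mustard groups was measured in phosphate buffer, pH 7.4, at 37 °C. Products were separated by HPLC on a 25 cm ODS column. t1/2 was calculated with a standard kinetic program. The method was not applied to bromo, iodo or mesyl mustards.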

[3] = target: T1, Carboxypeptidase G2 (Pseudomonas aeruginosa (strain ATCC 15692 / PAO1 / 1C / PRS 101 / LMG12228)); assay: Ratio of kcat/Km for carboxypeptidase G2 activity; how it was run: as §2
[4] = target: T1, Carboxypeptidase G2 (Pseudomonas aeruginosa (strain ATCC 15692 / PAO1 / 1C / PRS 101 / LMG12228)); assay: (§3) Ability to act as substrate for Carboxypeptidase G2; Not substrate; how it was run: as §2
[5] = target: T1, Carboxypeptidase G2 (Pseudomonas aeruginosa (strain ATCC 15692 / PAO1 / 1C / PRS 101 / LMG12228)); assay: Ratio of kcat/Km for carboxypeptidase G2; Not substrate; how it was run: as §2
[6] = target: T1, Carboxypeptidase G2 (Pseudomonas aeruginosa (strain ATCC 15692 / PAO1 / 1C / PRS 101 / LMG12228)); assay: Ratio of kcat/Km for carboxypeptidase G2; unstable; how it was run: as §2
[7] = target: T1, Carboxypeptidase G2 (Pseudomonas aeruginosa (strain ATCC 15692 / PAO1 / 1C / PRS 101 / LMG12228)); assay: (§4) Ability to act as substrate for Carboxypeptidase G2; unstable; how it was run: as §2
[8] = substrate: O=C(O)CC[C@H](NC(=O)Oc1ccc(N(CCI)CCI)cc1)C(=O)O; assay: as §1; how it was run: as §2
[9] = substrate: O=C(O)CC[C@H](NC(=O)Oc1ccc(N(CCBr)CCBr)cc1)C(=O)O; assay: as §1; how it was run: as §2
[10] = substrate: O=C(O)CC[C@H](NC(=O)Oc1ccc(N(CCCl)CCCl)cc1Cl)C(=O)O; assay: as §1; how it was run: as §2
[11] = substrate: N#Cc1cc(NC(=O)N[C@@H](CCC(=O)O)C(=O)O)ccc1N(CCCl)CCCl; assay: as §1; how it was run: as §2
[12] = substrate: Cc1cc(N(CCCl)CCCl)ccc1OC(=O)N[C@@H](CCC(=O)O)C(=O)O; assay: as §1; how it was run: as §2
[13] = substrate: Cc1cc(OC(=O)N[C@@H](CCC(=O)O)C(=O)O)ccc1N(CCCl)CCCl; assay: as §1; how it was run: as §2
[14] = substrate: O=C(O)CC[C@H](NC(=O)Nc1ccc(N(CCCl)CCCl)c(F)c1)C(=O)O; assay: as §1; how it was run: as §2
[15] = substrate: CC(C)c1cc(OC(=O)N[C@@H](CCC(=O)O)C(=O)O)ccc1N(CCCl)CCCl; assay: as §1; how it was run: as §2
[16] = substrate: O=C(O)CC[C@H](NC(=O)Nc1ccc(N(CCCl)CCCl)c(Cl)c1)C(=O)O; assay: as §1; how it was run: as §2
[17] = substrate: O=C(O)CC[C@H](NC(=O)Nc1ccc(N(CCBr)CCBr)c(F)c1)C(=O)O; assay: as §1; how it was run: as §2
[18] = substrate: O=C(O)CC[C@H](NC(=O)Oc1ccc(N(CCCl)CCCl)c(F)c1)C(=O)O; assay: as §4; how it was run: as §2
[19] = substrate: O=C(O)CC[C@H](NC(=O)Oc1ccc(N(CCCl)CCCl)c(Cl)c1)C(=O)O; assay: as §3; how it was run: as §2
[20] = substrate: O=C(O)CC[C@H](NC(=O)Oc1ccc(N(CCI)CCI)c(F)c1)C(=O)O; assay: as §3; how it was run: as §2
[21] = substrate: O=C(O)CC[C@H](NC(=O)Oc1ccc(N(CCBr)CCBr)c(F)c1)C(=O)O; assay: as §3; how it was run: as §2

| Molecule | k cat [1] | IC50 (LoVo) | half-life [2] | Ratio [3] | other results |
| --- | --- | --- | --- | --- | --- |
| O=C(O)CC[C@H](NC(=O)Oc1ccc(N(CCBr)CCBr)cc1)C(=O)O | 60 s⁻¹ | 9.4 µM |  |  |  |
| O=C(O)CC[C@H](NC(=O)Oc1ccc(N(CCCl)CCCl)cc1Cl)C(=O)O | 50.5 s⁻¹ | 86.7 µM | 186 min | 0.7 |  |
| CC(C)c1cc(OC(=O)N[C@@H](CCC(=O)O)C(=O)O)ccc1N(CCCl)CCCl | 12.6 s⁻¹ | 36.7 µM | 2.2 min | 0.2 |  |
| O=C(O)CC[C@H](NC(=O)Oc1ccc(N(CCI)CCI)cc1)C(=O)O | 29.5 s⁻¹ | 47.2 µM |  | 14.8 |  |
| O=C(O)CC[C@H](NC(=O)Oc1ccc(N(CCCl)CCCl)c(Cl)c1)C(=O)O |  | 9.4 µM | 1.7 min |  | k cat [4]: Not substrate; Ratio [5]: inactive |
| O=C(O)CC[C@H](NC(=O)Oc1ccc(N(CCI)CCI)c(F)c1)C(=O)O |  | 24.5 µM |  |  | k cat [4]: Not substrate; Ratio [5]: inactive |
| Cc1cc(N(CCCl)CCCl)ccc1OC(=O)N[C@@H](CCC(=O)O)C(=O)O | 13 s⁻¹ | 437 µM | 33 min | 0.6 |  |
| O=C(O)CC[C@H](NC(=O)Nc1ccc(N(CCBr)CCBr)c(F)c1)C(=O)O | 14.5 s⁻¹ | 298 µM |  | 2.7 |  |
| O=C(O)CC[C@H](NC(=O)Nc1ccc(N(CCCl)CCCl)c(F)c1)C(=O)O | 9.3 s⁻¹ | > 500 µM | 6.8 min | 3.4 |  |
| N#Cc1cc(NC(=O)N[C@@H](CCC(=O)O)C(=O)O)ccc1N(CCCl)CCCl | 8.4 s⁻¹ | > 500 µM | 61 min | 1 |  |
| O=C(O)CC[C@H](NC(=O)Nc1ccc(N(CCCl)CCCl)c(Cl)c1)C(=O)O | 9.4 s⁻¹ | 330 µM | 2.8 min | 7.8 |  |
| O=C(O)CC[C@H](NC(=O)Oc1ccc(N(CCCl)CCCl)c(F)c1)C(=O)O |  | 53 µM | 19 min |  | Ratio [6]: Unstable; k cat [7]: Unstable |
| O=C(O)CC[C@H](NC(=O)Oc1ccc(N(CCBr)CCBr)c(F)c1)C(=O)O |  | 46.2 µM |  |  | k cat [4]: Not substrate; Ratio [5]: inactive |
| Cc1cc(OC(=O)N[C@@H](CCC(=O)O)C(=O)O)ccc1N(CCCl)CCCl | 30 s⁻¹ | 116 µM | 1.6 min | 2.3 |  |
| B1 |  |  |  |  | Km [8]: 2 µM; Km [9]: 6.2 µM; Km [10]: 76.5 µM; Km [11]: 8.3 µM; Km [12]: 23.5 µM; Km [13]: 13 µM; Km [14]: 2.7 µM; Km [15]: 56 µM; Km [16]: 1.2 µM; Km [17]: 5.4 µM; Km [18]: Unstable; Km [19]: Not substrate; Km [20]: Not substrate; Km [21]: Not substrate |
